Assay results published in ChEMBL document CHEMBL1148020, “Synthesis and glycogen phosphorylase inhibitor activity of 2,3-dihydrobenzo[1,4]dioxin derivatives” (Bioorg Med Chem, 2007).

Columns and labels:
[1] = species: Homo sapiens; test: Inhibition of glycogen phosphorylase A at 625 uM
[2] = target: T1, Glycogen phosphorylase, liver form (Homo sapiens) (UniProt P06737); test: Inhibition of liver glycogen phosphorylase B at 625 uM
T1 sequence (whole entry): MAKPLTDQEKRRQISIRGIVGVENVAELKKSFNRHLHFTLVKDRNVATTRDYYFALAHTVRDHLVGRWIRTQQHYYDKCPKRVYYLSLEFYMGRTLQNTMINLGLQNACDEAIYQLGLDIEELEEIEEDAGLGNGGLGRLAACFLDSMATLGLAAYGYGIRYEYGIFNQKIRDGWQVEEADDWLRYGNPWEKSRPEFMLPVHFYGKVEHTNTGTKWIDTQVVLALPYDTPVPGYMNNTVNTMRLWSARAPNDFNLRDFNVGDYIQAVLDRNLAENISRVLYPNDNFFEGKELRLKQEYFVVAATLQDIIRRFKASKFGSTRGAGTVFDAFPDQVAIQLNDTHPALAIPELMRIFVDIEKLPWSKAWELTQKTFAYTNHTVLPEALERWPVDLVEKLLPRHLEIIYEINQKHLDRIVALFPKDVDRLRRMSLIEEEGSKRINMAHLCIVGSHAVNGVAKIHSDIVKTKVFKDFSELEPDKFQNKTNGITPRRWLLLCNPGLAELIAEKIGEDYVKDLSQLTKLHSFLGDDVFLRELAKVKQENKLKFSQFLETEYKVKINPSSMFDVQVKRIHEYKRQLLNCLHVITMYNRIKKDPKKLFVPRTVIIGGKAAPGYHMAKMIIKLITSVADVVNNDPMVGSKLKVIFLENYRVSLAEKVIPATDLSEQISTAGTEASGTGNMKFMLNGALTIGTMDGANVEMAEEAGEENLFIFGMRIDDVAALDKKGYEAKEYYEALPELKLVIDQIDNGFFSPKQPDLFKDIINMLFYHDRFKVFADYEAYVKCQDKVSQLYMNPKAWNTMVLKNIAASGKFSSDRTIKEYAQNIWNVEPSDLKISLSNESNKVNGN

[3] = species: Homo sapiens; test: Inhibition of glycogen phosphorylase at 625 uM
[4] = Inhibition of glycogen phosphorylase; set-up: species or system Homo sapiens
Outline: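 Activity measured in the glycogen-synthesis direction at 30 °C with 1% glycogen, with or without glucose-1-phosphate substrate. Buffer was 50 mM triethanolamine/HCl pH 6.8 with 100 mM KCl, 1 mM dithiothreitol and 1 mM EDTA. Muscle or liver phosphorylase a was run without AMP. Phosphorylase b was run with AMP: 1 mM for muscle, 2 mM for liver. Kinetic analysis followed the authors' earlier protocol.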

SMILES	inhibition [1] [%]	inhibition [2] [%]	inhibition [3] [%]	IC50 [4] [mM]
O=C1NC(=O)C(Cc2ccc(OCC3COc4ccccc4O3)cc2)S1 (configuration not stated)	20	20	20	–
O=C1N=C(O)S/C1=C\c1ccc(OCC2COc3ccccc3O2)cc1 (configuration not stated)	20	20	20	–
O=C1NC(=O)C(Cc2ccc(OCC3COc4cc5c(cc4O3)OCO5)cc2)S1 (configuration not stated)	–	–	–	7
